Test results from ChEMBL document CHEMBL1811915, “Discovery of new chromone containing sulfonamides as potent inhibitors of bovine cytosolic carbonic anhydrase” (Bioorg Med Chem, 2011).

Columns and labels:
[1] = Inhibition of bovine carbonic anhydrase assessed as formation of p-nitrophenol from p-nitrophenyl acetate substrate after 30 mins by spectrophotometric method; design: species or system Bos taurus
Method in brief: (§1)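 Bovine cytosolic CA (CA-I plus CA-II mix, 98.9% pure), 0.35 U/well, in 50 mM Tris–sulfate pH 7.6 with 0.1 mM ZnCl₂. Compound in DMSO is pre-incubated with enzyme for 10 min at 25 °C and pre-read at 348 nm. p-Nitrophenyl acetate is added to 0.6 mM final, then read at 348 nm after 30 min at 25 °C. Percent inhibition is relative to DMSO control; mean of three independent experiments ± sem.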

[2] = species: Bos taurus; assay: Inhibition of bovine carbonic anhydrase assessed as formation of p-nitrophenol from p-nitrophenyl acetate substrate at 0.5 mM after 30 mins by spectrophotometric method; method in brief: as §1

CCOC1Oc2ccc(Br)cc2C(=O)/C1=C\Nc1ccc(S(N)(=O)=O)cc1 (centres undefined)
IC50 [1]: 16.12 µmol | inhibition [2]: 65.2%

CCOC1Oc2ccc(CC)cc2C(=O)/C1=C\Nc1ccc(S(N)(=O)=O)cc1 (centres undefined)
IC50 [1]: 16.63 µmol | inhibition [2]: 69.7%

CCOC1Oc2ccc(F)cc2C(=O)/C1=C\Nc1ccc(S(N)(=O)=O)cc1 (centres undefined)
IC50 [1]: 4.31 µmol | inhibition [2]: 71.2%

CS(N)(=O)=O [METHANESULFONAMIDE]
Ki [1]: 100 µM

CCOC1Oc2ccc(F)cc2C(=O)/C1=C\Nc1cccc(S(N)(=O)=O)c1 (centres undefined)
IC50 [1]: 11.37 µmol | inhibition [2]: 66.8%

CCOC1Oc2c(Br)cc(Br)cc2C(=O)/C1=C\Nc1ccc(S(N)(=O)=O)cc1 (centres undefined)
IC50 [1]: 21.12 µmol | inhibition [2]: 67.3%

CC(=O)Nc1nnc(S(N)(=O)=O)s1 [ACETAZOLAMIDE]
IC50 [1]: 1.13 µmol | inhibition [2]: 91.3%

NS(=O)(=O)C(F)(F)F [TRIFLUOROMETHANESULFONAMIDE]
Ki [1]: 0.002 µM

CCOC1Oc2ccccc2C(=O)/C1=C\Nc1ccc(S(N)(=O)=O)cc1 (centres undefined)
IC50 [1]: 19.21 µmol | inhibition [2]: 64%

CCOC1Oc2ccc(Br)cc2C(=O)/C1=C\Nc1cccc(S(N)(=O)=O)c1 (centres undefined)
IC50 [1]: 18.27 µmol | inhibition [2]: 68.8%

CCOC1Oc2ccc(CC)cc2C(=O)/C1=C\Nc1cccc(S(N)(=O)=O)c1 (centres undefined)
IC50 [1]: 11.71 µmol | inhibition [2]: 65.3%

CCOC1Oc2c(Br)cc(Br)cc2C(=O)/C1=C\Nc1cccc(S(N)(=O)=O)c1 (centres undefined)
IC50 [1]: 29.12 µmol | inhibition [2]: 61.2%

CCOC1Oc2ccccc2C(=O)/C1=C\Nc1cccc(S(N)(=O)=O)c1 (centres undefined)
IC50 [1]: 17.72 µmol | inhibition [2]: 67.6%
